How the values were obtained:
Format in all cases: functional
MDA-MB-435 = assay: Cytotoxicity against human MDA-MB-435 cells assessed as growth inhibition after 48 hrs by SRB assay
Procedure, shortened: (§1)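 NCI 60-cell-line screen, five-dose stage: each cell line exposed for 48 h to five concentrations spanning five log steps; cellular protein measured by sulforhodamine B colorimetry. A time-zero cell control and plates without drug are used to derive GI50, TGI and LC50 from log-concentration dose-response curves.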

MDA-MB-231 = assay: Cytotoxicity against human MDA-MB-231 cells assessed as growth inhibition after 48 hrs by SRB assay; procedure, shortened: as §1
SNB-19 = assay: Cytotoxicity against human SNB19 cells assessed as growth inhibition after 48 hrs by SRB assay
Procedure, shortened: (§2)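 NCI 60-cell-line screen, two stages. Five-dose testing at […]. Cellular protein measured by sulforhodamine B colorimetry after 48 h drug exposure. A time-zero control and drug-free plates are used to derive GI50, TGI and LC50 from dose-response curves plotted as log10 concentration per cell line.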

[1] = Cytotoxicity against human Hs578T cells assessed as cell growth at 10 uM after 48 hrs by SRB assay; details: Hs-578T, read-out: Activity
KM12 = assay: Cytotoxicity against human KM12 cells assessed as growth inhibition after 48 hrs by SRB assay
Procedure, shortened: (§3)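 NCI 60-cell-line five-dose screen at […]. Drug exposure was 48 h, followed by sulforhodamine B protein staining. GI50, TGI and LC50 were calculated against a time-zero control and untreated plates, with dose–response curves plotted from log10 concentration.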

K562 = assay: Cytotoxicity against human K562 cells assessed as growth inhibition after 48 hrs by SRB assay; procedure, shortened: as §3
MCF7 = assay: Cytotoxicity against human MCF7 cells assessed as growth inhibition after 48 hrs by SRB assay; procedure, shortened: as §1
RXF 393 = assay: Cytotoxicity against human RXF393 cells assessed as growth inhibition after 48 hrs by SRB assay; procedure, shortened: as §1
MDA-MB-468 = assay: Cytotoxicity against human MDA-MB-468 cells assessed as growth inhibition after 48 hrs by SRB assay; procedure, shortened: as §1
[2] = (§4) Cytotoxicity against human OVCAR4 cells assessed as growth inhibition after 48 hrs by SRB assay; details: OVCAR-4, 48 h; procedure, shortened: as §1
OVCAR-4 = assay: as §4; procedure, shortened: as §1
SK-MEL-28 = assay: Cytotoxicity against human SK-MEL-28 cells assessed as growth inhibition after 48 hrs by SRB assay; procedure, shortened: as §1
T47D = assay: Cytotoxicity against human T47D cells assessed as growth inhibition after 48 hrs by SRB assay; procedure, shortened: as §2
SR = assay: Cytotoxicity against human SR cells assessed as growth inhibition after 48 hrs by SRB assay; procedure, shortened: as §2
786-0 = assay: Cytotoxicity against human 786-0 cells assessed as growth inhibition after 48 hrs by SRB assay; procedure, shortened: as §3
PC-3 = assay: Cytotoxicity against human PC3 cells assessed as growth inhibition after 48 hrs by SRB assay; procedure, shortened: as §1
SF-295 = assay: Cytotoxicity against human SF295 cells assessed as growth inhibition after 48 hrs by SRB assay; procedure, shortened: as §1
SK-MEL-5 = assay: Cytotoxicity against human SK-MEL-5 cells assessed as growth inhibition after 48 hrs by SRB assay; procedure, shortened: as §1
HL-60(TB) = assay: Cytotoxicity against human HL-60(TB) cells assessed as growth inhibition after 48 hrs by SRB assay
Procedure, shortened: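 NCI 60-cell panel five-concentration stage (0.01, 0.1, 1, 10, 100) in HL-60(TB). Cellular protein was measured by sulforhodamine B colorimetry after 48 h of exposure. A time-zero cell control and untreated plates allowed calculation of GI50, TGI and LC50. These were read from log10 concentration dose-response curves.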

MOLT-4 = assay: Cytotoxicity against human MOLT4 cells assessed as growth inhibition after 48 hrs by SRB assay; procedure, shortened: as §1
HCC 2998 = assay: Cytotoxicity against human HCC2998 cells assessed as growth inhibition after 48 hrs by SRB assay; procedure, shortened: as §3
A549 = assay: Cytotoxicity against human A549 cells assessed as growth inhibition after 48 hrs by SRB assay; procedure, shortened: as §3
IGROV-1 = assay: Cytotoxicity against human IGROV1 cells assessed as growth inhibition after 48 hrs by SRB assay; procedure, shortened: as §3
A498 = assay: Cytotoxicity against human A498 cells assessed as growth inhibition after 48 hrs by SRB assay; procedure, shortened: as §3
HCT-15 = assay: Cytotoxicity against human HCT15 cells assessed as growth inhibition after 48 hrs by SRB assay; procedure, shortened: as §3
NCI-H23 = assay: Cytotoxicity against human NCI-H23 cells assessed as growth inhibition after 48 hrs by SRB assay; procedure, shortened: as §1
SN12C = assay: Cytotoxicity against human SN12C cells assessed as growth inhibition after 48 hrs by SRB assay; procedure, shortened: as §2

CCSc1nc2ccc3c(c2[nH]1)C(=O)c1ccccc1C3=O
4.21 µM: GI50 (T47D)
3.52 µM: GI50 (HCT-15; HCT-15, 48 h)
12.6 µM: GI50 (HCC 2998; HCC 2998, 48 h)
4.84 µM: GI50 (MCF7; MCF7, 48 h)
76.5 µM: GI50 (MDA-MB-435; MDA-MB-435, 48 h)
> 100 µM: LC50 (MDA-MB-435; MDA-MB-435, 48 h) | TGI (MDA-MB-435; MDA-MB-435, 48 h) | LC50 (MDA-MB-231; MDA-MB-231, 48 h) | TGI (MDA-MB-231; MDA-MB-231, 48 h) | GI50 (SNB-19; SNB-19, 48 h) | LC50 (SNB-19; SNB-19, 48 h) | TGI (SNB-19; SNB-19, 48 h) | TGI (KM12; KM12, 48 h) | CC50 (KM12; KM12, 48 h, read-out: LC50 (the source's name)) | TGI (K562; K562, 48 h) | CC50 (K562; K562, 48 h, read-out: LC50 (the source's name)) | LC50 (concentration killing 50% of cells) (MCF7; MCF7, 48 h) | TGI (MCF7; MCF7, 48 h) | TGI (RXF 393; RXF 393, 48 h) | CC50 (RXF 393; RXF 393, 48 h, read-out: LC50 (the source's name)) | LC50 (MDA-MB-468; MDA-MB-468, 48 h) | LC50 (concentration killing 50% of cells) [2] | TGI [2] | LC50 (SK-MEL-28; SK-MEL-28, 48 h) | TGI (SK-MEL-28; SK-MEL-28, 48 h) | LC50 (T47D) | TGI (T47D) | LC50 (50% lethal concentration) (SR) | TGI (SR) | LC50 (concentration causing 50% net cell kill) (786-0; 786-0, 48 h) | TGI (786-0; 786-0, 48 h) | LC50 (PC-3; PC-3, 48 h) | TGI (PC-3; PC-3, 48 h) | LC50 (SF-295; SF-295, 48 h) | LC50 (concentration killing 50% of cells relative to time zero) (SK-MEL-5; SK-MEL-5, 48 h) | TGI (SK-MEL-5; SK-MEL-5, 48 h) | LC50 (HL-60(TB); HL-60, 48 h) | TGI (HL-60(TB); HL-60, 48 h) | LC50 (50% lethal concentration) (MOLT-4; MOLT-4, 48 h) | TGI (MOLT-4; MOLT-4, 48 h) | TGI (HCC 2998; HCC 2998, 48 h) | CC50 (HCC 2998; HCC 2998, 48 h, read-out: LC50 (the source's name)) | LC50 (concentration killing 50% of cells) (A549; A549, 48 h) | TGI (A549; A549, 48 h) | LC50 (IGROV-1; IGROV-1, 48 h) | TGI (IGROV-1; IGROV-1, 48 h) | TGI (A498; A498, 48 h) | CC50 (A498; A498, 48 h, read-out: LC50 (the source's name)) | LC50 (concentration killing 50% of cells) (HCT-15; HCT-15, 48 h) | TGI (HCT-15; HCT-15, 48 h) | LC50 (NCI-H23; NCI-H23, 48 h) | TGI (NCI-H23; NCI-H23, 48 h) | TGI (SN12C) | CC50 (SN12C; read-out: LC50 (the source's name))
43.6 µM: GI50 (SK-MEL-28; SK-MEL-28, 48 h)
9.67 µM: GI50 (A549; A549, 48 h)
2.36 µM: GI50 (SR)
85.4%: growth at 10 µM [1]
33.6 µM: GI50 (SK-MEL-5; SK-MEL-5, 48 h)
20.7 µM: GI50 (MDA-MB-231; MDA-MB-231, 48 h)
10.3 µM: GI50 (SN12C)
4.05 µM: GI50 (MOLT-4; MOLT-4, 48 h)
2.01 µM: GI50 (MDA-MB-468; MDA-MB-468, 48 h)
3.17 µM: GI50 [2]
4.7 µM: GI50 (A498; A498, 48 h)
65 µM: GI50 (PC-3; PC-3, 48 h)
active: growth inhibition (GI) (MDA-MB-435) Dose-dependent effect | growth inhibition (GI) (MDA-MB-231) Dose-dependent effect | growth inhibition (GI) (SNB-19) Dose-dependent effect | growth inhibition (GI) (KM12) Dose-dependent effect | growth inhibition (GI) (K562) Dose-dependent effect | growth inhibition (GI) (MCF7) Dose-dependent effect | growth inhibition (GI) (RXF 393) Dose-dependent effect | growth inhibition (GI) (MDA-MB-468) Dose-dependent effect | growth inhibition (GI) (OVCAR-4) Dose-dependent effect | growth inhibition (GI) (SK-MEL-28) Dose-dependent effect | growth inhibition (GI) (T47D) Dose-dependent effect | growth inhibition (GI) (SR) Dose-dependent effect | growth inhibition (GI) (786-0) Dose-dependent effect | growth inhibition (GI) (PC-3) Dose-dependent effect | growth inhibition (GI) (SF-295) Dose-dependent effect | growth inhibition (GI) (SK-MEL-5) Dose-dependent effect | growth inhibition (GI) (HL-60(TB)) Dose-dependent effect | growth inhibition (GI) (MOLT-4) Dose-dependent effect | growth inhibition (GI) (HCC 2998) Dose-dependent effect | growth inhibition (GI) (A549) Dose-dependent effect | growth inhibition (GI) (IGROV-1) Dose-dependent effect | growth inhibition (GI) (A498) Dose-dependent effect | growth inhibition (GI) (HCT-15) Dose-dependent effect | growth inhibition (GI) (NCI-H23) Dose-dependent effect | growth inhibition (GI) (SN12C) Dose-dependent effect
4.17 µM: GI50 (SF-295; SF-295, 48 h)
47.4 µM: TGI (SF-295; SF-295, 48 h)
5.26 µM: GI50 (HL-60(TB); HL-60, 48 h)
59.6 µM: TGI (MDA-MB-468; MDA-MB-468, 48 h)
2.38 µM: GI50 (IGROV-1; IGROV-1, 48 h)
5.17 µM: GI50 (RXF 393; RXF 393, 48 h)
46.7 µM: GI50 (786-0; 786-0, 48 h)
8.6 µM: GI50 (NCI-H23; NCI-H23, 48 h)
13.5 µM: GI50 (K562; K562, 48 h)
8.43 µM: GI50 (KM12; KM12, 48 h)
